Converted amounts (≈) assume the structure as drawn. The source made the active and inactive calls. The rule behind the calls is not given here.
Key:
SUMO-activating enzyme [1] = molecular target: T1, SUMO-activating enzyme (Homo sapiens, UniProt Q9UBT2); assay: Inhibition of recombinant SAE (unknown origin) assessed as reduction in transfer of SUMO1 to UBC9 using SUMO1 as a substrate in presence of ATP at Km concentration by HTRF assay; type: protein-complex assay
Summary of the method: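 HTRF transthiolation assay measuring transfer of SUMO1 to UBC9, the E2 for SAE.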

[2] = Inhibition of recombinant UAE (unknown origin) in presence of ATP at Km concentration by HTRF assay; set-up: species or system Homo sapiens
NEDD8 activating enzyme = molecular target: T2, NEDD8 activating enzyme (Homo sapiens, UniProt Q8TBC4); assay: Inhibition of recombinant NAE (unknown origin) in presence of ATP at Km concentration by HTRF assay; type: protein-complex assay
T2 sequence (Q8TBC4 whole entry): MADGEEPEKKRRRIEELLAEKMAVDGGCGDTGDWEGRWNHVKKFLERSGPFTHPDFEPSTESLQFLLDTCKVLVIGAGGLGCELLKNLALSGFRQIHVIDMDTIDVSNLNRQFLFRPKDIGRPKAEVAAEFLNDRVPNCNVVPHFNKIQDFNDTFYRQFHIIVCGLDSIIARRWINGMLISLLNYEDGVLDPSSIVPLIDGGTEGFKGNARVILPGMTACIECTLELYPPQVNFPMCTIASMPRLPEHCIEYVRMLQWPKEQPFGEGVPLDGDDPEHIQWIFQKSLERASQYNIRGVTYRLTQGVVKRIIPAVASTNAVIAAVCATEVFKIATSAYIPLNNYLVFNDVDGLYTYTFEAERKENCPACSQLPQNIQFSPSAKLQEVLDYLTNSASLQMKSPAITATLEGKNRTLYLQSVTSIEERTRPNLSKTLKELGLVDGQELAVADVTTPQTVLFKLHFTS
T2 sequence (Q13564 whole entry): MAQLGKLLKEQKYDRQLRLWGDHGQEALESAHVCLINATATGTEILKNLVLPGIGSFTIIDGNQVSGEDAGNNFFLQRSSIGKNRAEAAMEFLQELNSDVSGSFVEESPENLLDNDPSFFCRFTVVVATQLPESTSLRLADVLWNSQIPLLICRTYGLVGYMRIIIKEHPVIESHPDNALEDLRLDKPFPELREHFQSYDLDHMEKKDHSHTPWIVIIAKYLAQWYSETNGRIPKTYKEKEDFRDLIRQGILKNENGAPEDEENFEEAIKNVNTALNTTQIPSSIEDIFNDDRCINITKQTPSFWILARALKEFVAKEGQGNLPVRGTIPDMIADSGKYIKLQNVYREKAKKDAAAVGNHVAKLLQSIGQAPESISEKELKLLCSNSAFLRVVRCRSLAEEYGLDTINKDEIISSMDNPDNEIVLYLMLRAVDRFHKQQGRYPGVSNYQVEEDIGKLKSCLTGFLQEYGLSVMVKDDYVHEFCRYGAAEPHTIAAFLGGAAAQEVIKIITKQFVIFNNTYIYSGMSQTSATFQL

SUMO-activating enzyme [3] = molecular target: T1, SUMO-activating enzyme; assay: Inhibition of SAE in human HCT116 cells assessed as reduction in redistribution of SUMO2/3 proteins from nucleus to cytosol incubated for 4 hrs by immunofluorescence assay; type: cell-based, HCT-116
Summary of the method: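 HCT-116 cells exposed to compound across a concentration range for 4 h, then stained with anti-SUMO2/3 monoclonal antibody. Automated imaging scored the nuclear (inner) to cytoplasmic (outer) SUMO2/3 ratio. IC50 taken from the dose response.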

SUMO-activating enzyme [4] = molecular target: T1, SUMO-activating enzyme; assay: Inhibition of SAE in human HCT116 cells assessed as redistribution of SUMO2/3 proteins from nucleus to cytosol preincubated for 2 hrs followed by compound washout and measured immediately by immunofluorescence assay; type: cell-based, HCT-116
Summary of the method: (§1)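 Washout format of the SUMO2/3 immunofluorescence assay in HCT116 cells. Cells were exposed to a range of concentrations for 2 h, then washed free of compound.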

SUMO-activating enzyme [5] = molecular target: T1, SUMO-activating enzyme; assay: Inhibition of SAE in human HCT116 cells assessed as redistribution of SUMO2/3 proteins from nucleus to cytosol preincubated for 2 hrs followed by compound washout and measured after 8 hrs by immunofluorescence assay; type: cell-based, HCT-116; summary of the method: as §1
[6] = molecular target: SUMO-activating enzyme (Homo sapiens) (UniProt Q9UBE0+Q9UBT2); assay: Inhibition of SAE in human HCT116 cells xenografted in NCr nude mouse assessed as reduction in SUMO2/3 protein conjugates at 50 mg/kg, iv and measured up to 16 hrs by immunohistochemistry analysis; type: organism-based; conditions: HCT-116
Summary of the method: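 HCT-116 tumors in female Ncr nude mice, n = 3 per time point, after a single IV dose at t = 0. SUMO2/3 conjugation in tumors measured by IHC at 2, 4, 8 and 16 h. Read-out is nuclei staining positive for SUMO2/3 conjugates over total nuclei, normalized to vehicle-treated animals (time = 0 h), expressed as percent inhibition.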

OCI-Ly10 = assay: Cytotoxicity against human OCI-LY10 cells assessed as reduction in cell viability after 72 hrs by CellTiter-Glo luminescent assay; type: functional, cell-based; conditions: OCI-Ly10, 72 h
HCT-116 = assay: Antitumor activity against human HCT-116 cells xenografted in Ncr/nude mouse assessed as tumor growth inhibition at 50 mg/kg, iv administered thrice per week for 21 days and measured twice weekly; type: functional, organism-based; conditions: time 21.0 day
Summary of the method: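 Female Ncr/nude mice carrying HCT-116 tumors (~200 mm3) were randomized, n = 8/group, with treatment from Day 1. Schedules were QD x21 (Days 1–21) or QD x3/week (three consecutive dosing days, four off). Tumor volume was measured twice weekly.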

[7] = Lipophilicity, logD of compound at pH 7.4; type: physicochemical; conditions: buffer
[8] = Dissociation constant , pKa of the compound; type: physicochemical
[9] = Apparent permeability across apical to basolateral side in human Caco2 cells; type: ADME, cell-based; conditions: Caco-2
[10] = Efflux ratio of apparent permeability across basolateral to apical side over apical to basolateral side in human Caco-2 cells; type: ADME, cell-based
[11] = Solubility of compound in 10% hydroxypropyl-beta-cyclodextrin after 24 hrs; type: physicochemical
Carbonic anhydrase 1 = Carbonic anhydrase 1 (Homo sapiens, UniProt P00915); assay: Inhibition of human erythrocyte CA1 using fluorescein diacetate as substrate at […] by fluorometric esterase assay
Carbonic anhydrase 2 = Carbonic anhydrase 2 (Homo sapiens, UniProt P00918); assay: Inhibition of recombinant human CA2 expressed in Escherichia coli using fluorescein diacetate as substrate at […] by fluorometric esterase assay
[12] = AUC in rat blood at 1 mg/kg, iv; type: ADME, organism-based; set-up: dose 1 mg/kg
[13] = AUC in rat plasma at 1 mg/kg, iv; type: ADME, organism-based; set-up: dose 1 mg/kg
[14] = Clearance in rat blood at 1 mg/kg, iv; type: ADME, organism-based; conditions: in vivo
[15] = Clearance in rat plasma at 1 mg/kg, iv; type: ADME, organism-based; conditions: in vivo
[16] = Volume of distribution at steady state in rat blood at 1 mg/kg, iv; type: ADME, organism-based; conditions: read-out: Vdss
[17] = Volume of distribution at steady state in rat plasma at 1 mg/kg, iv; type: ADME, organism-based; conditions: read-out: Vdss
[18] = Half life in rat blood at 1 mg/kg, iv; type: ADME, organism-based
[19] = Half life in rat plasma at 1 mg/kg, iv; type: ADME, organism-based
[20] = AUC in rat blood at 10 mg/kg, po; type: ADME, organism-based; set-up: dose 10 mg/kg
[21] = AUC in rat plasma at 10 mg/kg, po; type: ADME, organism-based; set-up: dose 10 mg/kg
[22] = Oral bioavailability in rat plasma at 10 mg/kg; type: ADME, organism-based

T1 sequence (Q9UBE0 whole entry): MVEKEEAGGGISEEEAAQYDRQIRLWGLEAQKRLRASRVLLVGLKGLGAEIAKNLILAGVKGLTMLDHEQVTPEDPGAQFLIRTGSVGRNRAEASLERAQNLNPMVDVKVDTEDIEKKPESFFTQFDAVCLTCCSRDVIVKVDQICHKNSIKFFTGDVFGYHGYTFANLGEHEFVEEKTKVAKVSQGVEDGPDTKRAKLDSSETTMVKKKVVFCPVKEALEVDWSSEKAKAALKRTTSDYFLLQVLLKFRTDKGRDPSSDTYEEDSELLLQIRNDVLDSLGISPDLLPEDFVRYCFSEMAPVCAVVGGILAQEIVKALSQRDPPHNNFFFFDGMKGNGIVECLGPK
T1 sequence (Q9UBT2 whole entry): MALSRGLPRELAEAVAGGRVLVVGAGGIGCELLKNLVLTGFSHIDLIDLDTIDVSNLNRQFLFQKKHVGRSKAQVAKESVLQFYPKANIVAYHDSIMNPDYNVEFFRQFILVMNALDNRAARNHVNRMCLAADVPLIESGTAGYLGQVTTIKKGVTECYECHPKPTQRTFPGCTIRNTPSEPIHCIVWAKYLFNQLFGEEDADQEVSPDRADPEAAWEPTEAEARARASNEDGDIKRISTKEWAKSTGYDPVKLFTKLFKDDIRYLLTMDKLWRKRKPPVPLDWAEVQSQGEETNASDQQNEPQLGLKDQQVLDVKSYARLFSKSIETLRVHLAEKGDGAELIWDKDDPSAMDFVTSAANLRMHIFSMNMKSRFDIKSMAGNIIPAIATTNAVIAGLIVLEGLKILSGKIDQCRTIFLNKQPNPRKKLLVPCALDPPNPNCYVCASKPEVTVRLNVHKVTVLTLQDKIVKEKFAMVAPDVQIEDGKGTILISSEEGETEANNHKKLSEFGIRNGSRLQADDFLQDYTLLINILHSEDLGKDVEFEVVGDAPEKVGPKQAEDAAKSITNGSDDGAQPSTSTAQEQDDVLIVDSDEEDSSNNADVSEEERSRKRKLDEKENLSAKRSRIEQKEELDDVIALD
Carbonic anhydrase 1, sequence (P00915 whole entry): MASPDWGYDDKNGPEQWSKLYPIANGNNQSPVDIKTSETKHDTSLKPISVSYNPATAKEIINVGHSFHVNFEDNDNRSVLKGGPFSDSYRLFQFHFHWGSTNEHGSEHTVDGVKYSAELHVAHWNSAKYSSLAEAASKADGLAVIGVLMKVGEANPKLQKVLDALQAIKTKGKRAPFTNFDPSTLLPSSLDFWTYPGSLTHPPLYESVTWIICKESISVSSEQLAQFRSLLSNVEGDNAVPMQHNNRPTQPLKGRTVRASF

## Cc1sc(C(=O)c2cncnc2N[C@@H]2C[C@H](COS(N)(=O)=O)[C@@H](O)C2)cc1[C@@H]1NCCc2ccc(Cl)cc21
SUMO-activating enzyme [1]
  IC50: 1 nM
[2]
  IC50: > 1000 nM
NEDD8 activating enzyme
  IC50: 960 nM
SUMO-activating enzyme [3]
  IC50: 15 nM
SUMO-activating enzyme [4]
  IC50: 32 nM
SUMO-activating enzyme [5]
  IC50: 46 nM
[6]
  inhibition: Active
OCI-Ly10
  EC50: 4 nM
HCT-116
  Activity: Active
[7]
  logD: 2.1
[8]
  pKa: 3.6
[9]
  Papp A→B: 0.3 ×10⁻⁶ cm/s
[10]
  efflux ratio: > 16
[11]
  solubility at 24 h: 20 mg/mL (≈ 34.6 mM)
Carbonic anhydrase 1
  IC50: 90 nM
Carbonic anhydrase 2
  IC50: 20 nM
[12]
  AUC: 31.2 µM·h
[13]
  AUC: 0.5 µM·h
[14]
  clearance: 1.67 mL/min/kg
[15]
  clearance: 61.7 mL/min/kg
[16]
  Vd: 0.2 L/kg
[17]
  Vd: 8.5 L/kg
[18]
  half-life: 2.6 h
[19]
  half-life: 2.1 h
[20]
  AUC: 32 µM·h
[21]
  AUC: 0.3 µM·h
[22]
  bioavailability: 7.3%

Reference: ChEMBL document CHEMBL4834402, “Discovery of TAK-981, a First-in-Class Inhibitor of SUMO-Activating Enzyme for the Treatment of Cancer” (J Med Chem, 2021)
